Shown are actives, neighbours in structure and some others; about 5.9% of the full set was active somewhere.
Pf Dd2 inh: blocks growth of Plasmodium falciparum Dd2 parasites; activity change, % at 10 µM; P. falciparum Dd2 growth, SYBR Green, 72 h; hits give low values; 94,000 tested, 2.3% active; AID 1159554; in the data active = activity change below about -80%; inconclusive = no clear call, values can overlap the other calls
T cruzi growth-1: T. cruzi proliferation inhibition; 77,000 tested, 5.9% active; T. cruzi beta-gal in NIH3T3, GalScreen luminescence, 90 h; AID 624255; inhibition, % at 8.34 µM;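 active = mean inhibition above about 93%, with at least 55% of replicates each passing it, limit read from the data, passing the limit was not always enough; inconclusive = only one of those two conditions holds; inactive = neither condition holds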
IDH1 mut inh: IDH1 R132H (human) inhibition. O75874. IDH1 R132H reductase, diaphorase/resazurin fluorescence, 60 min. inhibition, % at 10 µM. 70,000 tested, 0.18% active. AID 624101; in the data active = inhibition above about 34%; inconclusive = no clear call, values can overlap the other calls; inactive = below about 11%;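 note: 0% = DMSO and 100% = no enzyme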
Target sequence (O75874 whole entry R132H): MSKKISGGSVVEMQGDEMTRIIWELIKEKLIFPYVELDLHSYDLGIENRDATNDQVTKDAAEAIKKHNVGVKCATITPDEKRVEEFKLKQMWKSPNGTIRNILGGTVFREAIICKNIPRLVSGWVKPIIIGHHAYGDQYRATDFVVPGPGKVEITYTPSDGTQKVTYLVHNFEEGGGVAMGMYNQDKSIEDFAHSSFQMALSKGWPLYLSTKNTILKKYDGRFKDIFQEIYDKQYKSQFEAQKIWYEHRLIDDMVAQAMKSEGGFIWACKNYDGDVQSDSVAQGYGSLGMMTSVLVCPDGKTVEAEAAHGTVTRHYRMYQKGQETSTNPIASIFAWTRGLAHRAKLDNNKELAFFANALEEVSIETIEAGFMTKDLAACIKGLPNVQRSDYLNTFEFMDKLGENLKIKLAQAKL
GASC1 inh: blocks human GASC-1 (KDM4C) demethylase activity | 96,000 tested, 0.15% active | inhibition, % at 12.5 µM | Q9H3R0 | GST-KDM4C 2-372, H3K9me3 peptide, LANCE TR-FRET;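 active = mean replicate inhibition above about 25%, with at least 55% of replicates also reaching it, limit read from the data, passing the limit was not always enough; inconclusive = only one of those two conditions met; inactive = neither condition met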
Target sequence (Q9H3R0 2-372 limits assumed): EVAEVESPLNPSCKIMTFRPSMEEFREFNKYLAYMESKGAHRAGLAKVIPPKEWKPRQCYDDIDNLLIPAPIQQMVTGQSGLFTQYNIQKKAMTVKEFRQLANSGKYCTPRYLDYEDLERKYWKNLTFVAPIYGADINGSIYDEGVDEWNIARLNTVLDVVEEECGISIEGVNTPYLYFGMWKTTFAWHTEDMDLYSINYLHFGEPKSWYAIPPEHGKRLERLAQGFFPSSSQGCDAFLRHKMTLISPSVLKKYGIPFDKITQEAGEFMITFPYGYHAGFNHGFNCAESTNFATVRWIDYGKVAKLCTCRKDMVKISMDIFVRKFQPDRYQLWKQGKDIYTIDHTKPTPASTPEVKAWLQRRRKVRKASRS
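System: N-terminal GST-fused human GASC-1 (KDM4C) fragment, residues 2-372 / Amount: 10 nM GST-KDM4C in enzyme reaction / Also added: H3K9me3 peptide with Fe(II)/2OG / Times: 30 min demethylation and 1 h detection at room temperature / Signal: LANCE TR-FRET / Read-out basis: Fall in 671/618 emission ratio as inhibition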
T cruzi growth-2: blocks T. cruzi growth in NIH3T3 host cells; shares compounds with T cruzi growth-1; T. cruzi beta-gal in NIH3T3, GalScreen luminescence, 90 h; inhibition, % at 8.35 µM; 5,600 tested, 72% active; AID 651739;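 active = mean replicate inhibition above about 95% and at least 55% of replicates individually reaching it, limit read from the data; inconclusive = only one of the two criteria is met; inactive = neither criterion is met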
T cruzi growth-3: blocks T. cruzi growth in NIH3T3 host cells | shares compounds with T cruzi growth-1 | T. cruzi beta-gal in NIH3T3, GalScreen luminescence, 90 h | inhibition, % at 2.09 µM | 5,600 tested, 21% active | AID 651740;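 active = mean inhibition above about 95%, with at least 55% of replicates also reaching it, limit read from the data; inconclusive = meets just one of the two conditions; inactive = meets neither condition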;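 note: plate controls were neutral control median for no effect and positive control median for full effect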
NIH3T3 tox: kills mouse NIH/3T3 fibroblasts; shares compounds with T cruzi growth-1; NIH/3T3 viability, CellTiter-Glo ATP luminescence, 90 h; cytotoxicity (signal decrease), % at 8.35 µM; 5,600 tested, 14% active;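 active = mean signal decrease across replicates above about 35% based on untreated-well scatter, with enough replicates individually passing, limit read from the data; inconclusive = no rule stated though some were filed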;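 note: 0% = median of neutral control wells and 100% = median of positive control wells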
3T3 cytotox 2: cytotoxicity in mouse NIH/3T3 fibroblasts. inhibition, % at 24.9 µM. NIH/3T3 viability, CellTiter-Glo ATP luminescence, 90 h. 5,600 tested, 56% active. AID 651744. shares compounds with T cruzi growth-1;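 active = mean loss of cell viability signal at or above a set limit, and enough replicates individually reaching it; inconclusive = meets only the mean limit or only the replicate share; inactive = meets neither condition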;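 note: 0% = median of neutral control wells and 100% = median of positive control wells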
* = called active by the depositor; ? = inconclusive; · = no result given; ! = a repeat was not active.

SMILES	Pf Dd2 inh	T cruzi growth-1	IDH1 mut inh	GASC1 inh	T cruzi growth-2	T cruzi growth-3	NIH3T3 tox	3T3 cytotox 2
COc1cc(Cl)c(/C=N/NC(=O)c2ccc(C(=O)NO)cc2)c(Cl)c1OC	·	·	-0.1	·	·	·	·	·
C[C@H]1CN([C@@H](C)CO)S(=O)(=O)c2ccc(-c3ccc(F)cc3)cc2O[C@@H]1CN(C)C(=O)C1CCCCC1	-14.9	99.3*	·	-2.5	95.3*	69.2	10.5	52.7*
C[C@@H]1CN([C@@H](C)CO)C(=O)c2cc(NS(C)(=O)=O)ccc2O[C@@H](C)CCCCO[C@H]1CN(C)S(=O)(=O)c1cn(C)cn1	32.2	107.2*	0.3	0.3	99.5*	36.9	7.6	8.1
CN(C)c1ccc2c(c1)[C@H]1C[C@H](CC(=O)NCc3ccc(-c4ccccc4)cc3)O[C@H](CO)[C@H]1O2	-45.0	·	·	2.6	·	·	·	·
CCC(Sc1nnc(-c2ccc([N+](=O)[O-])cc2)n1C)C(=O)Nc1ccc(Br)cc1 (stereo not drawn)	·	·	-0.1	·	·	·	·	·
Cc1ccc(NC(=O)CSc2nnc(-c3ccco3)n2C)c(Br)c1	·	·	-0.5	·	·	·	·	·
CS(=O)(=O)N1CCCCN2[C@H](CO)[C@@H](c3ccc(C#Cc4ccccn4)cc3)[C@H]2C1	8.7	?	·	1.8	91.4	8.6	-6.3	1.6
Cc1noc(C)c1S(=O)(=O)N(C)C[C@H]1OCCCC[C@H](C)Oc2ccc(NC(=O)Nc3ccc4c(c3)OCO4)cc2C(=O)N([C@@H](C)CO)C[C@@H]1C	-78.1	?	1.1	-0.9	106.0*	4.0	0.0	-2.6
O=S(=O)(Cc1ccccc1)N1CCCCN2[C@H](CO)[C@@H](c3ccc(-c4ccc(F)cc4)cc3)[C@@H]2C1	0.3	108.5*	·	0.0	108.1*	52.5	23.0	102.4*
CCCN(C)C[C@@H]1Oc2cc(C#Cc3ccc(OC)cc3)ccc2S(=O)(=O)N([C@@H](C)CO)C[C@@H]1C	-85.1*	?	0.4	-3.5	110.1*	85.5	43.4*	103.9*
COCC(=O)N1CC2(C1)CN(C(=O)c1ccccn1)[C@H](CO)c1c2c2ccc(OC)cc2n1C	25.9	·	·	·	·	·	·	·
O=C(C[C@@H]1C[C@H]2c3cc(NC(=O)Nc4ccc(C(F)(F)F)cc4)ccc3O[C@H]2[C@@H](CO)O1)NCc1ccc(Cl)cc1	-3.6	?	-0.4	-0.2	99.9*	17.6	0.4	3.5
COc1ccc(NC(=O)Nc2ccc3c(c2)[C@@H]2C[C@H](CC(=O)NCc4ccc5c(c4)OCO5)O[C@H](CO)[C@@H]2O3)cc1	-13.4	102.1*	0.0	-0.7	91.6	61.5	1.6	11.6
CC(C)NC(=O)N(C)C[C@@H]1Oc2ncc(C#Cc3ccccc3F)cc2C(=O)N([C@@H](C)CO)C[C@H]1C	-50.2	101.7*	·	0.5	81.4	48.1	31.7	61.4*
C[C@@H]1CN([C@@H](C)CO)S(=O)(=O)c2ccc(C#Cc3ccccn3)cc2O[C@@H]1CN(C)Cc1cccc(F)c1	-31.3	119.2*	-2.8	-1.3	108.0*	?	31.3	21.0
CCC(=O)N1[C@H](CN(CC)C(=O)c2cccc(F)c2)[C@H](c2ccccc2)[C@@H]1CO	-56.2	12.8	·	5.2	·	·	·	·
C[C@@H]1CN([C@H](C)CO)C(=O)c2cc(NC(=O)Cc3cn(C)c4ccccc34)ccc2O[C@@H]1CN(C)Cc1ccc(Oc2ccccc2)cc1	-17.2	96.4*	-4.1	-1.3	100.9*	76.3	12.1	52.5*
COCC#Cc1ccc2c(c1)O[C@@H](CN(C)Cc1ccccc1)[C@H](C)CN([C@@H](C)CO)S2(=O)=O	-70.2	101.0*	-2.3	-4.0	84.7	64.3	51.6*	99.4*
O=C(Nc1cccc(F)c1)N1CCCCN2[C@H](CO)[C@H](c3ccc(-c4ccccc4F)cc3)[C@@H]2C1	8.3	106.9*	·	0.9	95.6*	91.5	19.4	59.1*
O=C(Nc1ccc(F)cc1)N1CCCCN2[C@@H](CO)[C@H](c3ccc(-c4ccncc4)cc3)[C@@H]2C1	-6.9	81.4	·	-1.9	·	·	·	·
CC(C)CC#Cc1cnc2c(c1)C(=O)N([C@@H](C)CO)C[C@@H](C)[C@H](CN(C)Cc1ccccc1F)O2	-31.4	119.5*	-3.1	1.5	108.0*	74.8	5.7	103.1*
C[C@@H]1CN([C@@H](C)CO)C(=O)c2cc(NS(=O)(=O)c3cccs3)ccc2O[C@@H](C)CCCCO[C@@H]1CN(C)Cc1ccc(C(F)(F)F)cc1	-66.6	?	0.7	-0.2	101.9*	118.1*	-24.1	63.4*
COc1ccc(C(=O)CSc2nnc(-c3ccccc3Cl)n2-c2ccccc2)cc1	·	·	0.8	·	·	·	·	·
O=C(CCCCCC(=O)Nc1ccccc1O)N=NC=C1C=CN(O)C=C1	·	·	0.1	·	·	·	·	·
O=C(C[C@H]1CC[C@H]2[C@@H](COC[C@@H](O)CN2S(=O)(=O)c2cccc(Cl)c2)O1)Nc1ccccc1	6.5	15.1	·	0.1	·	·	·	·
SMILES	Pf Dd2 inh	T cruzi growth-1	IDH1 mut inh	GASC1 inh	T cruzi growth-2	T cruzi growth-3	NIH3T3 tox	3T3 cytotox 2
Cc1cccc(-c2ccc([C@H]3[C@H]4CN(S(=O)(=O)c5cccs5)CCCCN4[C@H]3CO)cc2)c1	-6.3	107.2*	·	2.3	102.7*	99.4*	27.0	45.5*
C[C@@H]1CN([C@@H](C)CO)C(=O)c2cc(NC(=O)Nc3ccc4c(c3)OCO4)ccc2O[C@@H](C)CCCCO[C@H]1CN(C)C(=O)C1CCCCC1	-48.4	96.3	·	2.5	·	·	·	·
O=C(Nc1ccc(Cl)cc1)N1C[C@@H]2[C@H](c3ccccc31)[C@H](CO)N2CC1CCCCC1	-21.1	117.8*	·	0.3	110.8*	31.5	14.8	103.4*
CN(CCO)c1ccc(/C=N/NC(=O)CCCCCCC(=O)NO)cc1	·	·	0.2	·	·	·	·	·
O=C1c2c(O)cc(O)cc2O[C@@H](c2ccc(O)cc2)[C@@H]1O	·	·	-0.2	·	·	·	·	·
CCCNC(=O)N1[C@H](C#N)[C@H](c2ccc(C3=CCCCC3)cc2)[C@@H]1CO	?	98.7*	·	·	100.6*	115.6*	22.5	32.6*
O=C(C[C@H]1C[C@H]2c3cc(NS(=O)(=O)c4ccc(F)cc4)ccc3O[C@H]2[C@H](CO)O1)NCc1ccc(-c2ccccc2)cc1	-71.1	100.6*	0.7	-6.2	86.9	101.0*	66.3*	67.4*
COc1cc(-c2nc3ccccc3s2)cc(Br)c1OCC(=O)O	·	·	2.5	·	·	·	·	·
O=C(O)C[C@@H]1C[C@@H]2c3cc(NC(=O)CC4CC4)ccc3O[C@@H]2[C@H](CO)O1	0.7	-18.3	-0.6	0.6	·	·	·	·
O=C(Nc1ccccc1F)N1CCCCN2[C@H](C1)[C@H](c1ccc(/C=C/c3ccccc3)cc1)[C@@H]2CO	-14.2	115.9*	·	-0.6	109.7*	51.2	3.7	46.8*
O=C(C[C@@H]1CC[C@@H]2[C@H](COC[C@@H](O)CN2Cc2ccccc2F)O1)NCc1ccccc1F	-8.5	3.6	·	0.2	·	·	·	·
CN(C)C(=O)c1ccc(-c2ccc3c(c2)[C@@H]2[C@@H](CCN2C(=O)C2CCCC2)[C@H](CO)N3C)cc1	-77.8	·	·	1.5	·	·	·	·
